Test results taken from ChEMBL document CHEMBL1130407, “Structure-based design of new constrained cyclic agonists of the cholecystokinin CCK-B receptor” (J Med Chem, 1997).
Non-standard residues stand in square brackets, D forms with d. Residues, ends and D or L forms follow the SMILES beside them. *: point of attachment. NMeNle = CCCC[C@H](NC)C(=O)O; Boc = CC(C)(C)OC(=O)*

Experiments:
[1] = target: T1, Cholecystokinin receptor type A (Cavia porcellus, UniProt Q63931); test: Inhibition of [3H]pCCK-8 binding to Cholecystokinin type A receptor of Guinea pig pancreatic membranes
T1 sequence (Q63931 whole entry): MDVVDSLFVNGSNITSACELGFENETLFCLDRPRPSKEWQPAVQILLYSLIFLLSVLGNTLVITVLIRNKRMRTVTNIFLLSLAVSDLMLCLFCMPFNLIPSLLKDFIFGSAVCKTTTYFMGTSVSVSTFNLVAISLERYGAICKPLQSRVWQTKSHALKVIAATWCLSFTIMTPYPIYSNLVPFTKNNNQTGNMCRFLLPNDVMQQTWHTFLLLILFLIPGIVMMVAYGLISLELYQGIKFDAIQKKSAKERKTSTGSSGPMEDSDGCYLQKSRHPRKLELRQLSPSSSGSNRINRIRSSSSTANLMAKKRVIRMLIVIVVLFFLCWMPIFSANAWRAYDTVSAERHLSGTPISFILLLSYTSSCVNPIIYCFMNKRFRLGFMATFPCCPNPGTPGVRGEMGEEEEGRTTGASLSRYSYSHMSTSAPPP
Outline: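 Guinea pig pancreatic membranes (0.2 mg protein/tube) incubated with 0.1 nM [3H]pCCK8 and varying competitor for 120 min at 25 °C. Buffer: 10 mM Pipes-HCl pH 6.5, 30 mM MgCl2, 0.2 mg/mL bacitracin, 0.2 mg/mL soybean trypsin inhibitor. Filtration read-out; Ki by Cheng–Prusoff; three experiments in triplicate, mean ± SEM.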

[2] = target: T2, Gastrin/cholecystokinin type B receptor (Rattus norvegicus, UniProt P30553); test: Affinity to inhibit [3H]pCCK-8 specific binding on rat brain Cholecystokinin type B receptor expressed in CHO cells; assay type: cell-based
T2 sequence (P30553 whole entry): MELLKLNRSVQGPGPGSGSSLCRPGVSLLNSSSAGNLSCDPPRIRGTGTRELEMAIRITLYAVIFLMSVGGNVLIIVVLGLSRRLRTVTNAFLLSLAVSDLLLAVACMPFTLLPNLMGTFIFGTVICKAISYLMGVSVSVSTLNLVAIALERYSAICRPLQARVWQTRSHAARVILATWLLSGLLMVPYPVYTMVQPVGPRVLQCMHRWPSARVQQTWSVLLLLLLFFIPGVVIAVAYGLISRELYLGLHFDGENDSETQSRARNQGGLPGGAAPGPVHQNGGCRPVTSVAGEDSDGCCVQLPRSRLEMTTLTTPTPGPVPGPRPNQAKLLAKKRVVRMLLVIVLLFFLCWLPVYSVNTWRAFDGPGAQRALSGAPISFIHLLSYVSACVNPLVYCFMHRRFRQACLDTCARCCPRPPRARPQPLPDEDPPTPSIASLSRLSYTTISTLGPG

[3] = target: T3, Gastrin/cholecystokinin type B receptor (Rattus norvegicus) (UniProt P30553); test: Compound was tested for its ability to stimulate the CCK-B/gastrin receptor by measuring gastric acid output in the anesthetized perfused rat stomach; assay type: functional, tissue-based
T3 sequence (whole entry): T2 sequence (P30553 whole entry)
Outline: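 Male Sprague–Dawley rats (300 ± 25 g), fasted 18 h with water available, anesthetized with intramuscular urethane (0.6–0.7 mL of 25% solution per 100 g). Compounds in saline given iv by continuous infusion. Gastric secretion collected every 15 min and H+ titrated with 0.01 N NaOH to pH 7. Output expressed as % of baseline; ED50 estimated from dose-response curves.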

[4] = target: T2, Gastrin/cholecystokinin type B receptor; test: Effective concentration for the stimulation of Inositol Phosphate accumulation in CHO cells expressing wild-type Cholecystokinin type B receptor; assay type: functional, cell-based

Row | Ki [1] [nM] | Ki ([2]; cho) [nM] | SMILES | also measured
1 | 2290 |  | C[C@]1(Cc2c[nH]c3ccccc23)NC(=O)CC(=O)NCCCC[C@@H](C(=O)N[C@@H](CC(=O)O)C(=O)N[C@@H](Cc2ccccc2)C(N)=O)NC1=O | 
2 | > 10000 |  | C[C@]1(Cc2c[nH]c3ccccc23)NC(=O)CCCCCCC[C@@H](C(=O)N[C@@H](CC(=O)O)C(=O)N[C@@H](Cc2ccccc2)C(N)=O)NC1=O | 
3 | 2880 | 142 | C[C@]1(Cc2c[nH]c3ccccc23)NC(=O)CCCCCC[C@@H](C(=O)N[C@@H](CC(=O)O)C(=O)N[C@@H](Cc2ccccc2)C(N)=O)NC1=O | 
4 |  |  | C[C@]1(Cc2c[nH]c3ccccc23)NC(=O)CCCCSSCC[C@H](C(=O)N[C@@H](CC(=O)O)C(=O)N[C@@H](Cc2ccccc2)C(N)=O)NC1=O | ED50 [3]: 52 nM/h/kg
5 | 271 | 80 | C[C@]1(Cc2c[nH]c3ccccc23)NC(=O)CCCCSSCC[C@@H](C(=O)N[C@@H](CC(=O)O)C(=O)N[C@@H](Cc2ccccc2)C(N)=O)NC1=O | EC50 ([4]; cho): 7 nM
6 | > 5000 |  | CCCC[C@@H](C(=O)N[C@@H](CC(=O)O)C(=O)N[C@@H](Cc1ccccc1)C(N)=O)N(C)C(=O)[C@H](Cc1c[nH]c2ccccc12)NC(=O)OC(C)(C)C (Boc-W[NMeNle]DF-NH2) | Ki [2]: 8.7 nM; EC50 [4]: 1.5 nM
7 | 2210 |  | C[C@]1(Cc2c[nH]c3ccccc23)NC(=O)CCCCCCC[C@H](C(=O)N[C@@H](CC(=O)O)C(=O)N[C@@H](Cc2ccccc2)C(N)=O)NC1=O | ED50 [3]: 7.6 nM/h/kg
8 | 36100 |  | CSCC[C@H](NC(=O)[C@@H](N)Cc1c[nH]c2ccccc12)C(=O)N[C@@H](CC(=O)O)C(=O)N[C@@H](Cc1ccccc1)C(N)=O [TETRAGASTRIN] | 
9 | 2470 | 23 | C[C@]1(Cc2c[nH]c3ccccc23)NC(=O)CCCCCCCC[C@@H](C(=O)N[C@@H](CC(=O)O)C(=O)N[C@@H](Cc2ccccc2)C(N)=O)NC1=O | EC50 ([4]; cho): 4 nM
